# Measured values as given in ChEMBL document CHEMBL4689842, “EUbOPEN Chemogenomics Library wave 1” (2021).
# Test system: Fibroblast
# Assay: Multiplex assay against human fibroblast
# Assay type: toxicity, cell-based
# Outline: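 Phenotypes for tubulin, mitochondrial mass and membrane permeability are expressed as per cents of healthy-nucleus cells. Cells were stained live at seeding with Hoechst33342, BioTracker Green Microtubule Cytoskeleton Dye, MitoTracker Red and Annexin V Alexa Fluor 680, then imaged after compound addition on a CQ1 microscope at 37°C and 5% CO2. Machine-learning gating in CellPathfinder separated Hoechst high-intensity objects from normal cells, divided normal cells by nuclear state (healthy, pyknosed, fragmented) and divided pyknosed cells into mitotic or apoptotic.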
# [1] = 12 h, 1 µM, compound concentration 1 uM, replicate 1
# [2] = 12 h, 1 µM, compound concentration 1 uM, replicate 2
# [3] = 12 h, 10 µM, compound concentration 10 uM, replicate 1
# [4] = 12 h, 10 µM, compound concentration 10 uM, replicate 2
# [5] = 24 h, 1 µM, compound concentration 1 uM, replicate 1
# [6] = 24 h, 1 µM, compound concentration 1 uM, replicate 2
# [7] = 24 h, 10 µM, compound concentration 10 uM, replicate 1
# [8] = 24 h, 10 µM, compound concentration 10 uM, replicate 2
# [9] = 48 h, 1 µM, compound concentration 1 uM, replicate 1
# [10] = 48 h, 1 µM, compound concentration 1 uM, replicate 2
# [11] = 48 h, 10 µM, compound concentration 10 uM, replicate 1
# [12] = 48 h, 10 µM, compound concentration 10 uM, replicate 2
smiles,measurement,setting,value
CN(c1cc(C(F)(F)F)nc(OCCC(=O)O)n1)c1cccc2c1CCC2,Population Apoptotic (%),[1],70%
same,Population Fragmented Nuclei (%),[1],18%
same,Population Healthy Nuclei (%),[1],47%
same,Population Hoechst High Intensity Objects (%),[1],11%
same,Population Membrane Permeable-Phenotype (%),[1],17%
same,Population Mitochondria Different-Phenotype (%),[1],6%
same,Population Mitotic Cells (%),[1],29%
same,Population Normal (%),[1],88%
same,Population Pyknosed Nuclei (%),[1],33%
same,Population Tubulin-Different-Phenotype (%),[1],27%
same,Total Cell Count,[1],136
same,Population Apoptotic (%),[2],0%
same,Population Fragmented Nuclei (%),[2],9%
same,Population Healthy Nuclei (%),[2],80%
same,Population Hoechst High Intensity Objects (%),[2],12%
same,Population Membrane Permeable-Phenotype (%),[2],4%
same,Population Mitochondria Different-Phenotype (%),[2],20%
same,Population Mitotic Cells (%),[2],100%
same,Population Normal (%),[2],87%
same,Population Pyknosed Nuclei (%),[2],9%
same,Population Tubulin-Different-Phenotype (%),[2],28%
same,Total Cell Count,[2],65
same,Population Apoptotic (%),[3],61%
same,Population Fragmented Nuclei (%),[3],23%
same,Population Healthy Nuclei (%),[3],49%
same,Population Hoechst High Intensity Objects (%),[3],11%
same,Population Membrane Permeable-Phenotype (%),[3],25%
same,Population Mitochondria Different-Phenotype (%),[3],6%
same,Population Mitotic Cells (%),[3],38%
same,Population Normal (%),[3],88%
same,Population Pyknosed Nuclei (%),[3],27%
same,Population Tubulin-Different-Phenotype (%),[3],26%
same,Total Cell Count,[3],172
same,Population Apoptotic (%),[4],0%
same,Population Fragmented Nuclei (%),[4],13%
same,Population Healthy Nuclei (%),[4],86%
same,Population Hoechst High Intensity Objects (%),[4],14%
same,Population Membrane Permeable-Phenotype (%),[4],4%
same,Population Mitochondria Different-Phenotype (%),[4],10%
same,Population Mitotic Cells (%),[4],0%
same,Population Normal (%),[4],85%
same,Population Pyknosed Nuclei (%),[4],0%
same,Population Tubulin-Different-Phenotype (%),[4],30%
same,Total Cell Count,[4],71
same,Population Apoptotic (%),[5],54%
same,Population Fragmented Nuclei (%),[5],26%
same,Population Healthy Nuclei (%),[5],46%
same,Population Hoechst High Intensity Objects (%),[5],11%
same,Population Membrane Permeable-Phenotype (%),[5],28%
same,Population Mitochondria Different-Phenotype (%),[5],7%
same,Population Mitotic Cells (%),[5],45%
same,Population Normal (%),[5],88%
same,Population Pyknosed Nuclei (%),[5],27%
same,Population Tubulin-Different-Phenotype (%),[5],30%
same,Total Cell Count,[5],129
same,Population Apoptotic (%),[6],0%
same,Population Fragmented Nuclei (%),[6],4%
same,Population Healthy Nuclei (%),[6],95%
same,Population Hoechst High Intensity Objects (%),[6],8%
same,Population Membrane Permeable-Phenotype (%),[6],2%
same,Population Mitochondria Different-Phenotype (%),[6],13%
same,Population Mitotic Cells (%),[6],0%
same,Population Normal (%),[6],91%
same,Population Pyknosed Nuclei (%),[6],0%
same,Total Cell Count,[6],68
same,Population Apoptotic (%),[7],56%
same,Population Fragmented Nuclei (%),[7],14%
same,Population Healthy Nuclei (%),[7],60%
same,Population Hoechst High Intensity Objects (%),[7],7%
same,Population Membrane Permeable-Phenotype (%),[7],21%
same,Population Mitochondria Different-Phenotype (%),[7],3%
same,Population Mitotic Cells (%),[7],43%
same,Population Normal (%),[7],92%
same,Population Pyknosed Nuclei (%),[7],25%
same,Population Tubulin-Different-Phenotype (%),[7],34%
same,Total Cell Count,[7],198
same,Population Apoptotic (%),[8],0%
same,Population Fragmented Nuclei (%),[8],13%
same,Population Healthy Nuclei (%),[8],81%
same,Population Hoechst High Intensity Objects (%),[8],13%
same,Population Membrane Permeable-Phenotype (%),[8],3%
same,Population Mitochondria Different-Phenotype (%),[8],13%
same,Population Mitotic Cells (%),[8],100%
same,Population Normal (%),[8],86%
same,Population Pyknosed Nuclei (%),[8],5%
same,Population Tubulin-Different-Phenotype (%),[8],44%
same,Total Cell Count,[8],79
same,Population Apoptotic (%),[9],51%
same,Population Fragmented Nuclei (%),[9],35%
same,Population Healthy Nuclei (%),[9],41%
same,Population Hoechst High Intensity Objects (%),[9],20%
same,Population Membrane Permeable-Phenotype (%),[9],32%
same,Population Mitochondria Different-Phenotype (%),[9],2%
same,Population Mitotic Cells (%),[9],48%
same,Population Normal (%),[9],79%
same,Population Pyknosed Nuclei (%),[9],23%
same,Population Tubulin-Different-Phenotype (%),[9],38%
same,Total Cell Count,[9],147
same,Population Apoptotic (%),[10],33%
same,Population Fragmented Nuclei (%),[10],19%
same,Population Healthy Nuclei (%),[10],76%
same,Population Hoechst High Intensity Objects (%),[10],10%
same,Population Membrane Permeable-Phenotype (%),[10],16%
same,Population Mitochondria Different-Phenotype (%),[10],0%
same,Population Mitotic Cells (%),[10],66%
same,Population Normal (%),[10],90%
same,Population Pyknosed Nuclei (%),[10],4%
same,Population Tubulin-Different-Phenotype (%),[10],30%
same,Total Cell Count,[10],80
same,Population Apoptotic (%),[11],54%
same,Population Fragmented Nuclei (%),[11],25%
same,Population Healthy Nuclei (%),[11],67%
same,Population Hoechst High Intensity Objects (%),[11],14%
same,Population Membrane Permeable-Phenotype (%),[11],14%
same,Population Mitochondria Different-Phenotype (%),[11],3%
same,Population Mitotic Cells (%),[11],45%
same,Population Normal (%),[11],85%
same,Population Pyknosed Nuclei (%),[11],7%
same,Population Tubulin-Different-Phenotype (%),[11],19%
same,Total Cell Count,[11],175
same,Population Apoptotic (%),[12],40%
same,Population Fragmented Nuclei (%),[12],22%
same,Population Healthy Nuclei (%),[12],73%
same,Population Hoechst High Intensity Objects (%),[12],10%
same,Population Membrane Permeable-Phenotype (%),[12],15%
same,Population Mitochondria Different-Phenotype (%),[12],4%
same,Population Mitotic Cells (%),[12],60%
same,Population Normal (%),[12],89%
same,Population Pyknosed Nuclei (%),[12],4%
same,Population Tubulin-Different-Phenotype (%),[12],34%
same,Total Cell Count,[12],125
